# Compound activity: PubChem BioAssay, The Scripps Research Institute Molecular Screening Center
# This is a sample that favours compounds with a hit; in the whole collection about 2.3% have one here.
# ADAM17 inh = ADAM17 inhibitors, primary screen, biochemical, QFRET. Disintegrin and metalloproteinase domain-containing protein 17 (Homo sapiens), P78536. recombinant ADAM17, EDANS/DABCYL FRET peptide cleavage. inhibition, % at 6.95 µM. 370,000 tested, 0.83% active;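 active = inhibition above the mean of compounds lying between control limits plus 3 SD, set per campaign, cut at about 8.5% in these data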
# TbMetRS inhib = T. brucei MetRS inhibitors, primary screen, biochemical, luminescence. methionyl-tRNA synthetase (Trypanosoma brucei brucei). purified T. brucei MetRS, ATP depletion, Kinase-Glo luminescence. inhibition, % at 11.9 µM. 360,000 tested, 0.4% active. AID 624268, 2012;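 active = inhibition above a per-plate cutoff of the control wells' mean inhibition plus 3 SD, cut at about 5.5% in these data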
#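 Material: parasite MetRS enzyme / Replication: singlicate, one well per compound / Signal: luminescence of leftover ATP / Schedule: 2 h aminoacylation at 25 °C after 15 min preincubation / Medium: HEPES-MgCl2-KCl buffer plus DTT, spermine, BSA, pyrophosphatase / Doses: 11.9 µM single point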
# PLC-beta3 inh = human PLC-beta3 inhibitors, primary screen, biochemical, fluorescence; 1-phosphatidylinositol 4,5-bisphosphate phosphodiesterase beta-3 (Homo sapiens), Q01970; Purified PLC-beta3, fluorogenic substrate; 370,000 tested, 0.18% active; inhibition, % at 12.2 µM
# ADAM10 inh = human ADAM10 inhibitors, primary screen, biochemical, QFRET, HTS. Disintegrin and metalloproteinase domain-containing protein 10 (Homo sapiens), O14672. recombinant ADAM10, EDANS/DABCYL FRET peptide cleavage, 3 h. inhibition, % at 7 µM. AID 720582, 2013. 370,000 tested, 0.62% active;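 active = inhibition above a per-campaign cutoff equal to the mean of compounds falling between control-based bounds plus 3 SD, cut at about 20% in these data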
# Target sequence (O14672 214-748 limits assumed): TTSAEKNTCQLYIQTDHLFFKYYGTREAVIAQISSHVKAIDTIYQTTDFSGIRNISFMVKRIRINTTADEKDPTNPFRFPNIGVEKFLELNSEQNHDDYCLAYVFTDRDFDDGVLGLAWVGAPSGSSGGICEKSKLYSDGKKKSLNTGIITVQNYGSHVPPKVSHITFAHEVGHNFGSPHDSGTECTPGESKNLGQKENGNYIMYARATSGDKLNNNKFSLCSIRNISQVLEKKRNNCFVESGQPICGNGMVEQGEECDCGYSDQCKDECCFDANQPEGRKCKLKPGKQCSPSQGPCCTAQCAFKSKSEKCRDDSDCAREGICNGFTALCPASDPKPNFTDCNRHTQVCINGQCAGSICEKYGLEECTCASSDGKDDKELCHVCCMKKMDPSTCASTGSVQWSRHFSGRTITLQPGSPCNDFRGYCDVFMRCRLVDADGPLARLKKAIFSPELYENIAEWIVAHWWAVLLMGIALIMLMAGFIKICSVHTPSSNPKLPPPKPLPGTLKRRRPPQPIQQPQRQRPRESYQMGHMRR
# PLCg1 inh = PLC-gamma1 enzyme inhibitors, primary screen, biochemical, fluorescence, purified enzyme | 1-phosphatidylinositol 4,5-bisphosphate phosphodiesterase gamma-1 (Homo sapiens), P19174 | fluorogenic substrate | inhibition, % at 12.2 µM | 370,000 tested, 0.84% active; in the data active = inhibition above about 9.5%
# TbMetRS confirm = T. brucei MetRS inhibitors, confirmation, biochemical, luminescence; shares compounds with TbMetRS inhib; T. brucei MetRS enzyme, luminescence (ATP depletion); inhibition, % at 11.9 µM; 1,400 tested, 93% active; AID 624412, 2012; in the data active = inhibition above about 7%
# Jurkat tox = Jurkat T cell cytotoxicity, cytotoxicity control for T. brucei MetRS inhibitor project, luminescence, high throughput; shares compounds with TbMetRS inhib; Jurkat cells viability, ATP luminescence; inhibition, % at 8.3 µM; 1,400 tested, 12% active; AID 624413, 2012; in the data active = inhibition above about 15%
# TbMetRS FP orth = T. brucei MetRS inhibitors, orthogonal assay for T. brucei MetRS inhibitor project, biochemical, fluorescence polarization | inhibition, % at 11.9 µM | shares compounds with TbMetRS inhib | 1,400 tested, 44% active | AID 651607, 2012 | purified T. brucei MetRS; in the data active = inhibition above about 17%
# ADAM10 confirm = human ADAM10 inhibitors, confirmation, biochemical, QFRET, triplicate. 2,100 tested, 1% active. AID 743208, 2013. ADAM10 QFRET peptide cleavage, EDANS fluorescence. shares compounds with ADAM10 inh. inhibition, % at 6.95 µM;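 active = inhibition above about 20% chosen separately for each screening run, limit read from the data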
# ADAM17 ctr = ADAM17 inhibitors, counter-screen for ADAM10 exosite inhibitor project, biochemical, QFRET, high throughput; shares compounds with ADAM10 inh; ADAM17 QFRET peptide cleavage, EDANS fluorescence; inhibition, % at 6.95 µM; 2,100 tested, 0.5% active; AID 743214, 2013;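 active = mean triplicate inhibition above the solvent-only control wells' mean plus 3 SD, cut at about 12% in these data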
# PLCg1 ctr = PLC-gamma1 enzyme inhibitors, counter-screen for PLC-beta3 inhibitor project, biochemical, fluorescence; shares compounds with PLCg1 inh; purified PLC-gamma1, fluorogenic substrate; inhibition, % at 12.3 µM; 3,300 tested, 3.1% active; AID 743258, 2014; in the data active = inhibition above about 9.5%
# PLCb3 confirm = PLC-beta3 inhibitor confirmation, biochemical, fluorescence, purified enzyme. shares compounds with PLCg1 inh. fluorogenic substrate fluorescence. inhibition, % at 12.3 µM. 3,300 tested, 1% active
# Numbers stand for hits; 0 = inactive; - = no result shown; ! = a repeat was not active. Rule as the data show it, unless noted: active = inhibition above about 11%; inactive = the rest.
SMILES,ADAM17 inh,TbMetRS inhib,PLC-beta3 inh,ADAM10 inh,PLCg1 inh,ADAM10 confirm,ADAM17 ctr,others
COC(=O)c1ccc(CSc2nc3ccccc3c(=O)n2-c2ccccc2)o1,0,0,0,20,0,0,0,
CCCCNC(=O)C1(C)CCCCCN1Cc1cccc2c(OC)cc(C(=O)OCC)cc12 (configuration not stated),0,0,0,0,0,-,-,
COc1cccc(C2NC(c3cccc(OC)c3O)C(C)C(=O)C2C)c1O (configuration not stated),0,0,0,0,0,-,-,
COc1cc(C(=O)NNC(=S)NC(=O)c2ccc3c(c2)OCO3)cc(OC)c1OC,0,0,0,22,0,0,0,
COc1ccc(NC(=O)C2CCN(S(=O)(=O)c3c(C)noc3C)CC2)cc1,0,0,0,0,0,-,-,
N=c1n(Cc2ccccc2)c2ccccc2n1CC(O)COc1ccc(Cl)cc1Cl (configuration not stated),0,10,0,0,12,-,-,TbMetRS confirm=19;Jurkat tox=77;TbMetRS FP orth=0;PLCg1 ctr=0;PLCb3 confirm=0
CCOC(=O)N/N=C(\C)c1ccc(OC(F)F)cc1OC(F)F,0,0,0,0,0,-,-,
CC(=O)c1cccc(CN2CCC(n3nccc3NC(=O)c3ccc4c(c3)OCO4)CC2)c1,0,0,0,0,0,-,-,
Cc1ccc(C(=O)CCC(=O)OCC(=O)N(CC(C)C)c2c(N)n(Cc3ccccc3)c(=O)[nH]c2=O)cc1,0,0,0,0,0,-,-,
O=C(Oc1cc2oc(=O)c3c(c2cc1Cl)CCCC3)c1cccs1,0,0,0,0,0,-,-,
CC(C)NC(=O)c1cc(C2CCCCN2S(=O)(=O)c2ccc(C#N)cc2)on1 (configuration not stated),0,0,0,0,0,-,-,
Cc1onc(-c2ccccc2Cl)c1C(=O)Nc1nnc(Cc2ccc(Cl)cc2)s1,0,0,0,23,0,0,0,
Nc1[nH]ncc1-c1ccccc1,0,0,0,0,0,-,-,
COc1cccc(-c2csc(N3CCN(CC(=O)NNC(=O)c4ccc(Cl)cc4)CC3)n2)c1,0,0,0,20,0,0,0,
COc1ccccc1-c1cc(N)n(S(=O)(=O)c2cccc3nsnc23)n1,0,0,0,23,12,0,0,PLCg1 ctr=0;PLCb3 confirm=0
O=C(Oc1cccc(NC(=O)c2ccco2)c1)c1ccc(Br)c(S(=O)(=O)N2CCCCC2)c1,13,0,0,28,0,0,0,
CCC/C=N/Nc1nc2ccccc2s1,0,0,0,25.1,0,0,0,
C[C@H](NC(=O)c1nc[nH]c1C(=O)N1CCN(c2ccccc2)CC1)C(=O)OCc1ccccc1,0,0,0,0,0,-,-,
CCCCN(CC)S(=O)(=O)c1ccc2c(c1)CCCN2C(C)=O,0,0,0,0,0,-,-,
O=C(c1ccc2nc(Cc3ccccc3F)oc2c1)N1CC[C@H](O)C1,0,0,0,0,0,-,-,
CCOc1ccc(/C=C(\C)C(=O)c2c(C)cc(C)[nH]c2=O)cc1,0,0,0,20,12,0,0,PLCg1 ctr=0;PLCb3 confirm=0
COc1ccc(/C=C/C(=O)OCC(=O)c2cc(C)ccc2C)cc1,0,0,0,0,0,-,-,
Cc1ccc(S(=O)(=O)N2CCC(=O)N2)cc1,0,0,0,28,0,0,0,
O=[N+]([O-])c1ccc(-c2cnc(SCc3ccccc3Cl)[nH]2)cc1,0,0,0,20.1,0,0,0,
Cc1ccc(S(=O)(=O)NC2c3cccc4cccc(c34)C2Sc2nc(C)cc(C)n2)cc1 (configuration not stated),0,0,0,20.0,0,0,0,
SMILES,ADAM17 inh,TbMetRS inhib,PLC-beta3 inh,ADAM10 inh,PLCg1 inh,ADAM10 confirm,ADAM17 ctr,others
O=C1/C(=C/c2cccs2)N=C(c2cccs2)N1Nc1ccccc1,0,0,0,25.5,0,0,0,
CC1=C(C(=O)N(C)C)CC(CC(=O)NCCCCc2ccccc2)C(=O)N1Cc1ccc(F)cc1 (configuration not stated),0,0,0,0,0,-,-,
Cc1[nH]c2ccccc2c1C(=O)C(=O)N1CCN(c2ccccc2F)CC1,0,7.2,0,0,15,-,-,TbMetRS confirm=20;Jurkat tox=0;TbMetRS FP orth=0;PLCg1 ctr=0;PLCb3 confirm=0
CCNC(=O)Nc1ccc2c(c1)C(=O)N(C)[C@H]1CC[C@@H](CC(=O)NCCN3CCCC3)O[C@@H]1CO2,0,-,0,0,0,-,-,
COCCOC(=O)C1=C(C)NC(C)=C(C(=O)OC(C)C)C1c1cccc([N+](=O)[O-])c1 (configuration not stated),0,0,0,22!,0,0,0,
O=C(COC(=O)c1ccccc1)Nc1cc(Cl)ccc1Oc1ccccc1,0,0,0,0,0,-,-,
O=c1[nH]c2cc(C(F)(F)F)ccc2n1-c1cc(C(F)(F)F)ccc1O,0,0,0,20,0,0,0,
Cc1ccc(NC(=O)CNc2ccc(Cl)c(Cl)c2)cc1S(=O)(=O)N(C)C,0,0,0,23,0,0,0,
Cc1ccc(C(=O)Oc2cccc(NC(=O)c3ccco3)c2)cc1S(=O)(=O)N1CCC(C)CC1,0,0,0,0,0,-,-,
